# Laboratory results published in ChEMBL document CHEMBL2177013, “Synthesis and biological evaluation of tylophorine-derived dibenzoquinolines as orally active agents: exploration of the role of tylophorine e ring on biological activity” (J Med Chem, 2012).
# Active and inactive are the calls of the source. No cut-off for these calls is given here.
# Columns and labels:
# HepG2 = assay: Growth inhibition of human HepG2 cells; format: functional
# How it was run: (§1)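 Cells seeded per well: NUGC-3 4500, HONE-1 6000, MCF-7 6500, NCI-H460 2500, HepG2 10000, A549 5000; A549 grown in RPMI 1640 with 2 g/L NaHCO₃, 2 mM L-glutamine and 10% FBS. GI₅₀ = concentration giving 50% growth inhibition, mean of at least three experiments each in duplicate. Paclitaxel served as positive control.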
# [1] = Solubility in DMSO; format: physicochemical
# How it was run: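 Compound dissolved in DMSO with sonication; maximal volume before precipitation measured and used to calculate saturation solubility.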
# NCI-H460 [2] = assay: Growth inhibition of human NCI-H460 cells; format: functional; how it was run: as §1
# NUGC-3 = assay: Growth inhibition of human NUGC3 cells; format: functional; how it was run: as §1
# [3] = Solubility in DMA; format: physicochemical
# A549 [4] = assay: Growth inhibition of human A549 cells; format: functional; how it was run: as §1
# [5] = tested on: Transmissible gastroenteritis virus; assay: Antiviral activity against Transmissible gastroenteritis virus infected in ST cells pre-treated 2 hrs before virus infection measured 6 hrs post virus infection by immunofluorescent assay; format: functional, organism-based; settings: Alphacoronavirus 1, ST
# How it was run: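 ST cells, with or without 2 h compound pretreatment (10 concentrations), infected with TGEV at MOI 10. Immunofluorescence with anti-spike and anti-nucleocapsid antibodies at 6 hpi. EC50 from dose–response curves, mean of at least three experiments, each in duplicate.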
# MCF7 [6] = assay: Growth inhibition of human MCF7 cells; format: functional; how it was run: as §1
# [7] = Growth inhibition of human HONE1 cells; format: functional; how it was run: as §1
# [8] = Cytotoxicity against mouse RAW264.7 cells; format: cell-based
# How it was run: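 RAW264.7 cells stimulated with LPS/IFNγ and compound-treated in parallel with the NO assay; CC50 taken as concentration giving 50% inhibition of cell growth. Mean of at least three experiments, each in duplicate.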
# A549 [9] = assay: Down regulation of cyclin A2 expression in human A549 cells incubated for 24 hrs by Western blotting; format: functional, cell-based
# RAW264.7 [10] = assay: Antiinflammatory activity in mouse RAW264.7 cells assessed as inhibition of LPS-induced nitric oxide production incubated for 18 hrs by nitrate/nitrite assay; format: functional, cell-based; settings: RAW264.7, 18 h
# How it was run: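 RAW264.7 seeded 65000 cells/well, cultured 24 h, then medium replaced with complete medium containing IFNγ (20 ng/mL)/LPS (5 μg/mL) plus compound at various concentrations for 18 h; nitric oxide measured by Nitrate/Nitrite kit. EC50 as mean of at least three experiments, each in duplicate.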
# [11] = Apparent elimination half life in Sprague-Dawley rat at 3 mg/kg, po by HPLC-MS method; format: ADME, organism-based; parameters: dose 3 mg/kg, route oral; settings: in vivo, read-out: betat1/2(app) (converted)
# How it was run: (§2)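 Male rats (330−380 g, 9−10 weeks), jugular vein cannula implanted 1 day before, fasted. 3 mg/kg given iv or orally (n = 3) in DMA/PEG400 30/70 v/v. Blood (150 μL) drawn at 0, 2, 5 (iv only), 15, 30 min and 1, 2, 4, 6, 8, 12, 24 h; plasma analysed by HPLC-MS; noncompartmental analysis.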
# A549 [12] = assay: Induction of c-Jun protein accumulation in human A549 cells incubated for 24 hrs by Western blotting; format: functional, cell-based
# RAW264.7 [13] = assay: Reduction in LPS/INFgamma-induced iNOS protein expression in mouse RAW264.7 cells incubated for 20 hrs by Western blotting; format: functional, cell-based
# How it was run: (§3)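 LPS/IFNγ-stimulated RAW264.7 cells treated with compound for 20 h. iNOS, COX-2 and GAPDH detected by Western blot; representative of at least three independent experiments.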
# [14] = Tmax in Sprague-Dawley rat at 3 mg/kg, po by HPLC-MS method; format: ADME, organism-based; parameters: dose 3 mg/kg, route oral; settings: in vivo; how it was run: as §2
# [15] = Oral bioavailability in Sprague-Dawley rat at 3 mg/kg by HPLC-MS method; format: ADME, organism-based; settings: in vivo; how it was run: as §2
# [16] = tested on: Transmissible gastroenteritis virus; assay: Antiviral activity against Transmissible gastroenteritis virus infected in ST cells assessed as reduction in N-protein expression pre-treated before virus infection measured 16 hrs post virus infection by Western blotting; format: functional, organism-based
# How it was run: (§4)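 ST cells pretreated with compound, then infected with TGEV. Western blot for nucleocapsid (N) protein, caspase 3 (cleavage of procaspase 3) and GAPDH at 16 hpi. Representative of at least three independent experiments.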
# [17] = Cmax in Sprague-Dawley rat at 3 mg/kg, po by HPLC-MS method; format: ADME, organism-based; parameters: dose 3 mg/kg, route oral; settings: in vivo; how it was run: as §2
# MCF7 [18] = assay: Down regulation of cyclin A2 expression in human MCF7 cells incubated for 24 hrs by Western blotting; format: functional, cell-based
# NCI-H460 [19] = assay: Down regulation of cyclin A2 expression in human NCI-H460 cells incubated for 24 hrs by Western blotting; format: functional, cell-based
# NCI-H460 [20] = assay: Induction of c-Jun protein accumulation in human NCI-H460 cells incubated for 24 hrs by Western blotting; format: functional, cell-based
# MCF7 [21] = assay: Induction of c-Jun protein accumulation in human MCF7 cells incubated for 24 hrs by Western blotting; format: functional, cell-based
# [22] = tested on: Transmissible gastroenteritis virus; assay: Antiviral activity against Transmissible gastroenteritis virus infected in ST cells assessed as reduction in caspase-3 activation pre-treated before virus infection measured 16 hrs post virus infection by Western blotting; format: functional, organism-based; how it was run: as §4
# [23] = Apparent elimination half life in Sprague-Dawley rat at 3 mg/kg, iv by HPLC-MS method; format: ADME, organism-based; parameters: dose 3 mg/kg, route intravenous; settings: in vivo, read-out: betat1/2(app) (converted); how it was run: as §2
# [24] = Clearance in Sprague-Dawley rat at 3 mg/kg, iv by HPLC-MS method; format: ADME, organism-based; parameters: dose 3 mg/kg, route intravenous; settings: in vivo; how it was run: as §2
# RAW264.7 [25] = assay: Reduction in LPS/INFgamma-induced COX2 protein expression in mouse RAW264.7 cells incubated for 20 hrs by Western blotting; format: functional, cell-based; how it was run: as §3
# [26] = AUC (0 to infinity) in Sprague-Dawley rat at 3 mg/kg, iv by HPLC-MS method; format: ADME, organism-based; parameters: time infinity, dose 3 mg/kg, route intravenous; settings: plasma
# How it was run: (§5)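 Male rats (330−380 g, 9−10 weeks old), jugular vein cannulated 1 day before dosing, fasted; 3 mg/kg iv or oral in DMA/PEG400 (30/70, v/v), n = 3. Blood (150 μL) drawn at 0, 2, 5 (iv only), 15, 30 min and 1, 2, 4, 6, 8, 12, 24 h, kept on ice; plasma analysed by HPLC-MS; noncompartmental analysis.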
# [27] = AUC (0 to infinity) in Sprague-Dawley rat at 3 mg/kg, po by HPLC-MS method; format: ADME, organism-based; parameters: dose 3 mg/kg, route oral, time infinity; settings: plasma; how it was run: as §5
# [28] = Volume of distribution at steady state in Sprague-Dawley rat at 3 mg/kg, iv by HPLC-MS method; format: ADME, organism-based; parameters: dose 3 mg/kg, route intravenous; settings: in vivo, read-out: Vdss; how it was run: as §2
compound,measurement,setting,value
CCCCN1CCc2c(c3cc(OC)c(OC)cc3c3cc(OC)c(OC)cc23)C1,GI50,HepG2,3040 nM
same,solubility,[1],45 mM
same,GI50,NCI-H460 [2],2050 nM
same,GI50,NUGC-3,1930 nM
same,solubility,[3],soluble
same,GI50,A549 [4],2220 nM
same,EC50,[5],4390 nM
same,GI50,MCF7 [6],1970 nM
same,GI50,[7],2750 nM
CCCN1CCc2c(c3cc(OC)c(OC)cc3c3cc(OC)c(OC)cc23)C1,CC50,[8],> 4000 nM
same,Activity,A549 [9],Active
same,EC50,RAW264.7 [10],1380 nM
same,half-life,[11],2.4 h
same,GI50,HepG2,770 nM
same,Activity,A549 [12],Active
same,solubility,[1],50 mM
same,GI50,NCI-H460 [2],450 nM
same,Activity,RAW264.7 [13],Active
same,Tmax,[14],4 h
same,GI50,NUGC-3,470 nM
same,bioavailability,[15],62.8%
same,solubility,[3],soluble
same,Activity,[16],Active
same,Cmax,[17],87 ng/mL
same,GI50,A549 [4],730 nM
same,Activity,MCF7 [18],Active
same,Activity,NCI-H460 [19],Active
same,EC50,[5],830 nM
same,Activity,NCI-H460 [20],Active
same,Activity,MCF7 [21],Active
same,Activity,[22],Active
same,half-life,[23],2.7 h
same,clearance,[24],60.8 mL/min/kg
same,Activity,RAW264.7 [25],Active
same,AUC(0-inf),[26],824 ng·h/mL
same,GI50,MCF7 [6],510 nM
same,AUC(0-inf),[27],515 ng·h/mL
same,GI50,[7],1210 nM
same,Vd,[28],9 L/kg
